In ChEMBL document CHEMBL1938359, “Pyrrolo[1,2-b]pyridazines, pyrrolo[2,1-f]triazin-4(3H)-ones, and related compounds as novel corticotropin-releasing factor 1 (CRF₁) receptor antagonists” (Bioorg Med Chem, 2012):
Calls of active or inactive are those of the source. No cut-off for these calls is given here.

How the values were obtained:
[1] = Volume of distribution at steady state in rat at 1 mg/kg, iv; type: ADME, organism-based; design: dose 1 mg/kg, route intravenous; conditions: in vivo, read-out: Vdss
Method in brief: (§1)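 Fasted male rats received a single 1 mg/kg dose, either iv in saline with 30% HP-β-CD or po in saline with 0.5% MC (n = 4 each). Jugular blood was taken by heparinized syringe (iv: 2 min–72 h; po: 1–72 h) and spun to plasma stored at −70 °C. AUC, Cmax, Tmax, T1/2, Vss and CL were derived from plasma concentration–time courses. F = dose-normalized AUCpo/AUCiv × 100.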

Rattus norvegicus [2] = assay: Anxiolytic activity against swin-stress-induced anxiety-like behavior in Sprague-Dawley rat assessed as increase in time spent in open arms at 10 mg/kg, po after 1 hr by plus-maze test; type: functional, organism-based; design: dose 10 mg/kg
Method in brief: (§2)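 Male Sprague-Dawley rats (230–280 g) received oral vehicle (0.5% MC) or compound 1 h before testing. They were forced to swim 120 s in 22 ± 2 °C water (25 cm deep) and dried. Each rat was placed at the maze centre facing a closed arm and video-tracked for 5 min. Time in and entries into open arms were scored. Non-stressed controls were included. Data are mean ± S.E., with n=16 per group. Dunnett test versus vehicle.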

[3] = Half life in rat at 1 mg/kg, iv; type: ADME, organism-based; design: dose 1 mg/kg, route intravenous; conditions: in vivo; method in brief: as §1
[4] = Oral bioavailability in rat at 1 mg/kg; type: ADME, organism-based; conditions: in vivo; method in brief: as §1
[5] = Total clearance in rat at 1 mg/kg, iv; type: ADME, organism-based; design: dose 1 mg/kg, route intravenous; conditions: in vivo; method in brief: as §1
[6] = molecular target: T1, Corticotropin-releasing factor receptor 1 (Homo sapiens, UniProt P34998); assay: Antagonist activity at human CRF1 receptor expressed in CHO-K1 cells assessed as CRF-stimulated cAMP accumulation by enzyme immunoassay; type: functional, cell-based; conditions: read-out: EC50 (the source's name)
T1 sequence (P34998 whole entry): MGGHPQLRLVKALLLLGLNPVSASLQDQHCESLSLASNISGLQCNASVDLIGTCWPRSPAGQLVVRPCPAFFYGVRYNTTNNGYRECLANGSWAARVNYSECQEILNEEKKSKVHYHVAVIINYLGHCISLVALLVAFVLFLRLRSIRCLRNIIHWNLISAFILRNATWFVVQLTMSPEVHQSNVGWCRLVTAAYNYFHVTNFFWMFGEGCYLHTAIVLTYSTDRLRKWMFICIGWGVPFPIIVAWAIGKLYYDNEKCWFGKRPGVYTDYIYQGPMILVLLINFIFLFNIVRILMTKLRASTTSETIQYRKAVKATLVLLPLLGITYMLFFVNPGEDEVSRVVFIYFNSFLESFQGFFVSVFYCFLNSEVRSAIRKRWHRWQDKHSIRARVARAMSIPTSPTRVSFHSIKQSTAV
Method in brief: (§3)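 CHO-K1 cells expressing CRF1 were seeded at 1 × 10^4 cells/well and incubated overnight, then washed twice with F-12. They were preincubated 10 min at 37 °C in F-12 containing 1 mmol/l IBMX. Test compound (1–10000 nmol/l) and 10 nmol/l CRF (final concentration not stated) were added, followed by 15 min at 37 °C. Cells were chilled and cAMP measured by enzyme immunoassay after blank subtraction. IC50 was taken from concentration–response curves.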

[7] = Cmax in rat at 1 mg/kg, po; conditions: in vivo
[8] = Half life in rat at 1 mg/kg, po; type: ADME, organism-based; design: dose 1 mg/kg, route oral; conditions: in vivo; method in brief: as §1
[9] = Tmax in rat at 1 mg/kg, po; type: ADME, organism-based; design: dose 1 mg/kg, route oral; conditions: in vivo; method in brief: as §1
[10] = AUC (infinity) in rat at 1 mg/kg, po; type: ADME, organism-based; design: time infinity, dose 1 mg/kg, route oral; conditions: plasma
Method in brief: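 Fasted male rats dosed orally once at 1 mg/kg in saline with 0.5% MC (w/v). Heparinized jugular-vein blood was taken at 1, 2, 4, 6, 8, 24, 48 and 72 h. Plasma was obtained by centrifugation and kept at -70 °C. AUC came from the plasma concentration–time profile.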

[11] = molecular target: T2, Corticotropin-releasing factor receptor 1 (Rattus norvegicus, UniProt P35353); assay: Antagonist activity at rat CRF1 receptor expressed in CHO-K1 cells assessed as CRF-stimulated cAMP accumulation by enzyme immunoassay; type: functional, cell-based; method in brief: as §3
T2 sequence (P35353 whole entry): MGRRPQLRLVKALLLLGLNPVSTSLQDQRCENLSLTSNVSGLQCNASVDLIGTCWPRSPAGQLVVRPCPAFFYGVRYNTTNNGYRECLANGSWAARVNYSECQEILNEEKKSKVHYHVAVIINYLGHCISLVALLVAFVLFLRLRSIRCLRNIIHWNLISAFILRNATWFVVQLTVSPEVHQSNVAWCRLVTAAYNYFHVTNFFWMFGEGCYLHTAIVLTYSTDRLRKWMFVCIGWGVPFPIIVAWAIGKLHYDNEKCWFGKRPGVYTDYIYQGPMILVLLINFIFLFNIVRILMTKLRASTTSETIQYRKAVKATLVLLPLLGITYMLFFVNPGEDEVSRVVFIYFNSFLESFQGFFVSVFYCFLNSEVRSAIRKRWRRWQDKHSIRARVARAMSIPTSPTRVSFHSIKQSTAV

Rattus norvegicus [12] = assay: Anxiolytic activity against swin-stress-induced anxiety-like behavior in po dosed Sprague-Dawley rat assessed as increase in time spent in open arms after 1 hr by plus-maze test; type: functional, organism-based; method in brief: as §2
[13] = AUC (infinity) in rat at 1 mg/kg, iv; type: ADME, organism-based; design: time infinity, dose 1 mg/kg, route intravenous; conditions: plasma
Method in brief: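 Fasted male rats given a single 1 mg/kg intravenous dose in saline with 30% HP-β-CD (w/v). Heparinized jugular-vein blood was drawn pre-dose and at 2, 5, 15 and 30 min and 1, 2, 3, 4, 8, 24, 48 and 72 h. Plasma was separated by centrifugation and stored at -70 °C. AUC was derived from the plasma concentration–time course.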

[14] = molecular target: T2, Corticotropin-releasing factor receptor 1; assay: Displacement of [125I]CRF from rat CRF1 receptor expressed in CHO-K1 cells after 2 hrs by gamma counter; type: cell-based; conditions: in the assay text read “in brain membranes” for “expressed in CHO-K1 cells”
Method in brief: (§4)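 Crude membranes came from CRF1-expressing CHO-K1 cells, homogenized in 50 mmol/l Tris–HCl with 10 mmol/l MgCl2, 2 mmol/l EDTA and aprotinin, then spun at 10,000 g. Membranes were incubated 2 h at room temperature with 0.5 nmol/l 125I human/rat CRF (added solution) and test compound (1–10000 nmol/l). Bound ligand was separated by centrifugation and washed with PBS/0.01% Triton X-100, then counted by γ-counter. Nonspecific binding was defined with 1 µmol/l unlabeled CRF. IC50 was taken from concentration–response curves.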

[15] = molecular target: T1, Corticotropin-releasing factor receptor 1; assay: Displacement of [125I]CRF from human CRF1 receptor expressed in CHO-K1 cells after 2 hrs by gamma counter; type: cell-based; method in brief: as §4
Rattus norvegicus [16] = assay: Anxiolytic activity against swin-stress-induced anxiety-like behavior in Sprague-Dawley rat assessed as increase in time spent in open arms at 3 mg/kg, po after 1 hr by plus-maze test; type: functional, organism-based; design: dose 3 mg/kg; method in brief: as §2

SMILES: CCC(CC)c1cc(C)n2nc(-c3cnc(OC(F)F)cc3C)n(C)c(=O)c12
- Vd [1]: 2.95 L/kg
- Activity (Rattus norvegicus [2]): Active
- half-life [3]: 4.3 h
- bioavailability [4]: 13.5%
- clearance [5]: 34.7 mL/min/kg
- IC50 [6]: 3.2 nM
- Cmax [7]: 21.5 ng/mL
- half-life [8]: 2.4 h
- Tmax [9]: 1 h
- AUC(0-inf) [10]: 70.2 ng·h/mL
- EC50 [11]: 2.6 nM
- Activity (Rattus norvegicus [12]): Dose-dependent effect
- AUC(0-inf) [13]: 518 ng·h/mL
- IC50 [14]: 8.4 nM

SMILES: CCC(CC)c1cc(C)n2nc(-c3ccc(OC)cc3C)n(CC(C)C)c(=O)c12
- IC50 [15]: 111 nM
- IC50 [6]: 47.2 nM

SMILES: CCC(CC)c1cc(C)n2nc(-c3ccc(OC)cc3C)[nH]c(=O)c12
- IC50 [15]: 149 nM
- IC50 [6]: 688 nM

SMILES: CCC(CC)c1cc(C)n2nc(-c3cc4c(cc3C)OCO4)c(C)cc12
- IC50 [15]: 18.3 nM
- IC50 [6]: 2.5 nM

SMILES: CCC(CC)c1cc(C)n2nc(-c3ccc(OC)nc3C)n(C)c(=O)c12
- IC50 [15]: 3.8 nM
- IC50 [6]: 1.1 nM

SMILES: CCC(CC)c1cc(C)n2nc(-c3ccc(OC)cc3Cl)n(CCO)c(=O)c12
- IC50 [15]: 4.4 nM
- IC50 [6]: 3.5 nM

SMILES: CCC(CC)c1cc(C)n2nc(-c3ccc(OC)cc3C)n(C3CC3)c(=O)c12
- IC50 [15]: 5.7 nM
- IC50 [6]: 3.7 nM

SMILES: CCC(CC)c1cc(C)n2nc(-c3ccc(OC)cc3Cl)n(CC)c(=O)c12
- IC50 [15]: 4.6 nM
- IC50 [6]: 0.7 nM

SMILES: CCC(CC)c1nc(C)n2nc(-c3ccc(OC)cc3C)c(C)cc12
- IC50 [15]: 122 nM
- IC50 [6]: 566 nM

SMILES: COc1cc(C)c(-c2nn3c(C)cc(C(C)C)c3c(=O)n2C)c(C)c1
- IC50 [15]: 13.1 nM
- IC50 [6]: 4.5 nM

SMILES: CCC(CC)c1nc(C)c2nc(-c3ccc(OC)cc3C)c(C)cn12
- IC50 [15]: 311 nM

SMILES: CCC(CC)c1cc(C)n2nc(-c3ccc(OC)cc3C)n(C(C)C)c(=O)c12
- IC50 [15]: 19.2 nM
- IC50 [6]: 5.1 nM

SMILES: COc1ccc(-c2nn3c(C)cc(C(C)C)c3c(=O)n2C)c(Cl)c1
- IC50 [15]: 8.7 nM
- IC50 [6]: 7.4 nM

SMILES: CCC(CC)c1cc(C)n2nc(-c3cc(C)c(C)cc3C)c(C)cc12
- IC50 [15]: 16.6 nM
- IC50 [6]: 3.3 nM

SMILES: CCC(CC)c1cc(C)n2nc(-c3ccc(N(C)C)nc3C)n(C)c(=O)c12
- IC50 [15]: 7.8 nM
- IC50 [6]: 5.5 nM

SMILES: CCC(CC)c1cc(C)n2nc(-c3c(C)cc(OC)cc3C)n(C)c(=O)c12
- IC50 [15]: 2 nM
- IC50 [6]: 0.6 nM

SMILES: CCC(CC)c1cc(C)n2nc(-c3ccc(OC)cc3Cl)[nH]c(=O)c12
- IC50 [15]: 14.3 nM
- IC50 [6]: 4 nM

SMILES: CCC(CC)c1cc(C)n2nc(-c3ccc(OC)cc3C)n(CC3CC3)c(=O)c12
- IC50 [15]: 3.3 nM
- IC50 [6]: 5 nM

SMILES: CCC(C)c1cc(C)n2nc(-c3ccc(OC)cc3C)n(C)c(=O)c12 (centres undefined)
- IC50 [15]: 5 nM
- IC50 [6]: 2.4 nM

SMILES: CCC(CC)c1cc(C)n2nc(-c3cnc(N(C)C)cc3C)c(C)cc12
- IC50 [15]: 7.4 nM
- IC50 [6]: 11.5 nM

SMILES: CCC(CC)c1cc(C)n2nc(-c3ccc(OC)cc3C)n(CCO)c(=O)c12
- IC50 [6]: 4.2 nM

SMILES: CCC(C)c1cc(C)n2nc(-c3ccc(N(C)C)nc3C)n(C)c(=O)c12 (centres undefined)
- IC50 [15]: 81.2 nM
- IC50 [6]: 36.5 nM

SMILES: CCC(CC)c1cc(C)n2nc(-c3ccc(C)cc3C)c(C)cc12
- IC50 [15]: 11.6 nM
- IC50 [6]: 1.8 nM

SMILES: CCC(CC)c1cc(C)n2nc(-c3ccc(OC)cc3Cl)n(C3CC3)c(=O)c12
- IC50 [15]: 5.9 nM
- IC50 [6]: 1 nM

SMILES: CCOc1ccc(-c2nn3c(C)cc(C(CC)CC)c3cc2C)c(CC)c1
- IC50 [15]: 13.4 nM
- IC50 [6]: 6.9 nM

SMILES: CCC(CC)c1cc(C)n2nc(-c3ccc(OC)cc3Cl)n(C)c(=O)c12
- IC50 [15]: 3.8 nM
- IC50 [6]: 1.2 nM

SMILES: CCC(C)c1cc(C)n2nc(-c3ccc(OC)cc3Cl)n(C)c(=O)c12 (centres undefined)
- IC50 [15]: 4.9 nM
- IC50 [6]: 1.1 nM

SMILES: Cc1nc(N(C)C)ccc1-c1nn2c(C)cc(C(C)C)c2c(=O)n1C
- IC50 [15]: 131 nM

SMILES: CCC(CC)c1cc(C)n2nc(-c3cnc(OC)cc3C)n(C)c(=O)c12
- IC50 [15]: 8.6 nM
- IC50 [6]: 17.2 nM

SMILES: CCC(C)c1cc(C)n2nc(-c3c(C)cc(OC)cc3C)n(C)c(=O)c12 (centres undefined)
- IC50 [15]: 4.2 nM
- IC50 [6]: 3.5 nM

SMILES: CCC(CC)c1cc(C)n2nc(-c3ccc(OC)cc3C)n(C)c(=O)c12
- IC50 [15]: 2.6 nM
- IC50 [6]: 1.7 nM

SMILES: CCc1cc(OC)c(OC)cc1-c1nn2c(C)cc(C(CC)CC)c2cc1C
- IC50 [15]: 8.9 nM
- IC50 [6]: 1.9 nM

SMILES: CCC(CC)c1cc(C)n2nc(-c3ccc(OC)cc3C)c(C)cc12
- Activity (Rattus norvegicus [16]): Active
- IC50 [6]: 4.9 nM

SMILES: CCC(CC)c1cc(C)n2nc(-c3ccc(OC(F)F)nc3C)n(C)c(=O)c12
- IC50 [15]: 4.5 nM
- IC50 [6]: 0.3 nM

SMILES: CCC(CC)c1cc(C)n2nc(-c3ccc(OC)cc3C)n(CC)c(=O)c12
- IC50 [15]: 9.7 nM
- IC50 [6]: 1.2 nM
